Compound activity as filed in PubChem BioAssay.
Shown are actives, neighbours in structure and some others; about 4.1% of the full set was active somewhere.
RGS4 pot: RGS4 potentiation or activation | HEK293 M3R/inducible RGS4, carbachol calcium flux Fluo4; active compounds read low | B-score at 10 µM | 310,000 tested, 0.92% active;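 active = B-score of the integrated calcium signal more than 4 SD below the library mean, with starting fluorescence not abnormally high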;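 note: negative B-score means reduced calcium response which marks RGS4 activation or potentiation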
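System: HEK293 FlpIn-TREx cells, stable M3R, doxycycline-inducible RGS4. Timing: overnight RGS4 induction, 30 min dye load 37 °C, 20 min compound RT. Also added: carbachol, ECmax concentration. Measured by: Fluo4 fluorescence kinetic imaging of calcium. Evaluation: integrated calcium ratio converted to B score.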
Kir21 inh: blocks the mouse Kir2.1 inward-rectifier potassium channel; HEK293-Kir2.1, FluxOR thallium flux fluorescence; active compounds read low; P35561; B-score at 10 µM; 310,000 tested, 0.85% active;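 active = fluorescence ratio B-score at or below minus 3 SD of library scores, with starting-brightness B-score within 2 SD, cut at about -4.2 in these data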;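 note: channel flux triggered by added potassium and thallium sulfate stimulus; B-score of peak minus minimum fluorescence over baseline after thallium stimulus; more negative B-score means stronger Kir2.1 block with less thallium influx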
Target sequence (P35561 whole entry, looked up): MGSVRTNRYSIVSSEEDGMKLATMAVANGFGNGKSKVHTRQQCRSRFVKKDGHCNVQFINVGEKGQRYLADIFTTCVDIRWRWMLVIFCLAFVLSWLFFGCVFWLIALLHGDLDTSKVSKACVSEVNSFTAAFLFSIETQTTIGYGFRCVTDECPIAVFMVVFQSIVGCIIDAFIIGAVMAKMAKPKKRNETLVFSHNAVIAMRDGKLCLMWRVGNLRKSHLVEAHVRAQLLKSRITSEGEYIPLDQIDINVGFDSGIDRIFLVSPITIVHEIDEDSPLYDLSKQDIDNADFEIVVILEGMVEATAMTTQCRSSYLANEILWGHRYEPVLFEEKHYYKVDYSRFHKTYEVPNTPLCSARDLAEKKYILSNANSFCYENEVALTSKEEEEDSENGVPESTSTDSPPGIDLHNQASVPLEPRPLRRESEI
MrgX1 agonist: agonists of human MrgX1 receptor; Q96LB2; MrgX1-HEK293 cells, Fluo-4 calcium fluorescence, agonist mode; active compounds read high; B-score at 10 µM; 310,000 tested, 0.44% active;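 active = calcium response B-score plate-corrected fluorescence ratio at least 3 library SD, with starting fluorescence B-score inside 5 SD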
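Assay system: MrgX1-expressing HEK293 cells / Amount: fifteen thousand cells per well / Doses: test compound in the initial addition of three / Timing: cells plated overnight, dye loaded 0.5 h 37 °C, 0.5 h room temperature / Technique: kinetic calcium dye fluorescence, Fluo-4 NW / Control set: positive and negative controls per plate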
MrgX1 allo act: human MrgX1 positive allosteric modulation, primary screen. B-score at 10 µM. Q96LB2. AID 588675. MrgX1-HEK293, Fluo-4 calcium flux, FDSS; active compounds read high. 310,000 tested, 0.63% active;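 active = plate-corrected calcium response at least 3 library SD above typical, normal starting fluorescence, not activating the receptor alone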;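 note: compound read alongside a low EC10 to EC30 dose of BAM8-22 agonist; peak minus trough fluorescence over baseline measured at the second addition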
RGS4 inh: inhibitors of human RGS4; 310,000 tested, 0.45% active; B-score at 10 µM; P49798; HEK293 M3R/RGS4 inducible, Fluo-4 calcium flux; active compounds read high; triggered by carbachol at its EC20;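 active = B-score, a plate-corrected calcium signal, over three deviations above library mean, with baseline fluorescence within five deviations of library mean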;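 note: RGS4 expression induced by doxycycline in cells with stable M3 receptor; B-score is computed from the integrated fluorescence ratio over baseline after carbachol; higher B-score means a larger calcium signal and so more RGS4 inhibition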
Target sequence (P49798 whole entry, looked up): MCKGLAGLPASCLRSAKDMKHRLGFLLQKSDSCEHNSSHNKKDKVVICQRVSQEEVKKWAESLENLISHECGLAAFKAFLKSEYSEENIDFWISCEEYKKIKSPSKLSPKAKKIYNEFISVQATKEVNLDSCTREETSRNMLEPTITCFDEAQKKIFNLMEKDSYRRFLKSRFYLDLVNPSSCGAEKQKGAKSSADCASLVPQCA
MrgX1 antag: antagonists of human MrgX1 receptor. Q96LB2. MRGX1-HEK293 calcium flux, Fluo-4, BAM8-22 antagonism; active compounds read low. B-score at 10 µM. 310,000 tested, 1.3% active;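 active = calcium-response B-score plate-corrected more than 3 library SD below zero, starting fluorescence within 5 deviations, no agonist response on first addition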;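 note: peak minus trough fluorescence over baseline after final BAM8-22 challenge near maximal dose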
Of the large screens only hits and unclear results are named; the others gave an inactive call; ! = not active in a repeat.

COc1cccc(COC(=O)C2CC(=O)N(Cc3ccco3)C2)c1OC (centres undefined)	none
N/C(Cn1cncn1)=N\NC(=O)c1ccc(Cl)cc1Cl	MrgX1 antag -4.5
COc1ccc(CCC(=O)OCC(=O)Nc2ccc(OC)c(OC)c2)cc1OC	none
COc1ccccc1Oc1ncnc2sccc12	none
C=CCn1c(=O)c(C(=O)Nc2ccc(C)cc2)c(O)c2ccccc21	none
CCCc1cc(=O)[nH]c(SCC(=O)N(Cc2ccccc2)C(C)C)n1	none
O=C(NCCc1ccccc1)C(=O)NCC1CCNCC1	none
CC(C)Oc1cccc(-c2cc(C(=O)N3CCN(c4ncccn4)CC3)c3ccccc3n2)c1	RGS4 pot -7.4
O=[N+]([O-])c1ccccc1Sc1nccn1Cc1ccccc1	Kir21 inh -4.9
CCOc1ccc(CN(C)CC(O)COC(c2ccc(OC)cc2)c2ccc(OC)cc2)cc1 (centres undefined)	Kir21 inh -7.66
O=c1cc(-c2ccccc2)nc2n1Cc1ccccc1-2	none
C/C(=N\NC(=O)c1ccc2c(c1)OCO2)c1ccc(O)cc1	none
O=C(O)[C@@H]1Cc2ccccc2N1	none
COc1cccc(OCc2nnc(SCC(=O)OC3CCCCC3)n2C)c1	Kir21 inh -4.8
CC1(C)CC(=O)/C(=C(/O)Cc2ccccc2)C(=NCCc2ccccc2)C1	Kir21 inh -4.3
CCCCN(CCCC)C(=O)c1cc(Cl)ccc1[N+](=O)[O-]	Kir21 inh -7
CCN(CC)CC#CCC(C)(c1ccccc1)c1ccccc1	Kir21 inh -8.9
CCOC(=O)/C=C/c1ccccc1S(=O)(=O)NC(C)(C)C	none
COc1ccc(-c2cc(C(F)(F)F)nc(SCCC(=O)NCc3ccccc3)n2)cc1	none
OC(c1cc(-c2ccc(C(F)(F)F)cc2)nc(C(F)(F)F)c1)C1CCCCN1 (centres undefined)	RGS4 pot -7.8, MrgX1 antag -5.4
CCCCSc1nc2sc3c(c2c(=O)n1-c1ccccc1)CCN(C)C3	RGS4 pot -7.3
COCCCNCCCOc1ccc(C(C)(C)c2ccccc2)cc1	Kir21 inh -8.2
CCOC(=O)c1c(-c2ccc(C)cc2)csc1NC(=S)NC(=O)c1ccccc1	none
Cc1ccc(C[n+]2cccc(-c3ccccc3)c2)c(C)c1	Kir21 inh -4.3
COc1ccc(N/N=C(\C=N\O)C(=O)c2ccc(OC)cc2)cc1	none
COc1cc(/C=N/NC(=O)c2cc3c(ccc4ccccc43)o2)cc(OC)c1O	RGS4 pot -7.3
CCC(=O)n1nc(-c2ccco2)nc1SCc1ccccc1	none
CCCCCC[N+](C)(C)CC/C=C1/c2ccccc2Sc2ccc(Cl)cc21	RGS4 pot -9.5
COc1ccc(OCC(O)Cn2c(=N)n(CCN3CCCCC3)c3ccccc32)cc1 (centres undefined)	none (no result: RGS4 pot, Kir21 inh, RGS4 inh)
CCC(C)NC(=O)CCc1c(C)nc2c(c(C)nn2-c2ccccc2)c1C (centres undefined)	none
O=C(O)CN1C(=O)/C(=C\c2cc(Br)ccc2OCc2ccc(Cl)cc2Cl)SC1=S	none
O=C(c1c(F)c(F)c(F)c(F)c1F)N1CCN(c2cccc(C(F)(F)F)c2)CC1	RGS4 pot -7.2
OCC1(CCc2ccccc2)CCN(Cc2cc(Cl)ccc2O)CC1	Kir21 inh -4.8
COc1cc(/C=N/NC(=O)Cc2ccc(Br)cc2)cc(OC)c1O	MrgX1 allo act 7.5
CC(=O)N1N=C(c2ccc(NS(C)(=O)=O)cc2)CC1c1ccc2nccnc2c1 (centres undefined)	MrgX1 antag -7.23
Cc1c(/C=N/NC(=O)c2ccccc2O)c2ccccn2c1C(=O)c1ccc(F)cc1	MrgX1 antag -7.1
O=S(=O)(NCc1nc2ccccc2[nH]1)c1ccccc1	none
O=c1c2ccccc2c(C=NCCCN2CCOCC2)c(O)n1Cc1ccccc1	Kir21 inh -5.8
O=C(Nn1cnc2ccccc2c1=O)C1CCCCC1	MrgX1 antag -7.5
Cc1nnc2sc(SCc3ccc(Cl)cc3)nn2c1=O	MrgX1 antag -6.6
COc1cccc(/C=N/NC(=O)N/N=C/c2cccc(OC)c2O)c1O	RGS4 pot -7.91
O=C(CNC(=O)Cc1ccc(Cl)cc1)NCC(=O)N1CCCCC1	none
Cc1ccc(C(=O)N2CCN(c3ncnc4c3cnn4-c3ccccc3)CC2)cc1	none
CCOc1ccc(N2C(=O)CC(Sc3nc4ccc(OCC)cc4s3)C2=O)cc1 (centres undefined)	none
COc1ccc(N(CC(=O)NC(C)c2ccccc2)S(=O)(=O)c2ccc(C)cc2)cc1 (centres undefined)	none
O=C(C1CCC(Cn2c(=S)[nH]c3ccccc3c2=O)CC1)N1CCN(c2ccccc2)CC1 (centres undefined)	RGS4 inh 5.4
O/N=C/c1ccc2ccccc2n1	none
COc1ccc(CN2CCC(C(=O)Nc3ccc(Oc4cccnc4)cc3)CC2)cc1	Kir21 inh -5.38
CCOC(=O)C1CCN(C(=O)Cc2c(C(=O)O)n(C)c3ccccc23)CC1	none
O=C(NN1C(=O)C2C(c3ccccc3)C=CC(c3ccccc3)C2C1=O)c1ccncc1 (centres undefined)	MrgX1 agonist 28
O=C(COc1ncnc2sccc12)N1CCc2ccccc2C1	none
CC(=O)Nc1ccc(Nc2nc(-c3c(C)nc4ccccn34)cs2)cc1	none
CCOC(=S)SCc1cn2ccc(C)cc2n1	none
COc1ccc(-c2ccc(CCC(=O)O)n2Cc2ccco2)cc1	none
CCOc1cc(CNCc2cccs2)cc(Br)c1OCC	Kir21 inh -5.6
COc1cc(/C=C2/SC(=S)NC2=O)ccc1OS(=O)(=O)c1ccc(C)cc1	MrgX1 antag -4.7
